Screening results from PubChem BioAssay.
The full list was thinned out, with hits kept by preference.
AP complement: alternative pathway complement inhibition, orthogonal assay. AID 1235. Human serum alternative complement pathway, LPS-coated ELISA, C3 deposition; tested in compound mixtures. 0.08% of 62,000 active. inhibition, % at 5 µM;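 active means inhibition above 30% in each of the two pooled mixtures holding the compound, so the lower value exceeds 30%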;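 further: 0% = serum in Mg-EGTA without compound and 100% = EDTA serum blank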
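Assay system: Human serum alternative complement pathway, C3 deposition on LPS-coated wells | Incubation: 1 h serum-compound exposure at 37 °C | Doses: 5 µM per compound in ten-compound mixtures | Read-out: Percent inhibition | Technique: ELISA with HRP anti-human C3 antibody, TMB substrate, absorbance 450 nm | Replication: Two pool placements per compound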
E coli RNAP: Escherichia coli RNA polymerase inhibition | P0A8V2 | inhibition, %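 (tested at 10 µM)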 | E. coli RNA polymerase, fluorescence transcription assay | 0.2% of 62,000 active; in the data active means inhibition above about 20%;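 further: 0% = enzyme without compound and 100% = no enzyme blank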
MMP13 inh: MMP13 (human) collagenase inhibition. inhibition, % at 4 µM. AID 570. P45452. MMP-13 fTHP FRET cleavage, Mca fluorescence. 0.07% of 65,000 active;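 active means inhibition above the mean of compound-free control plate wells plus 3 SD, cut at about 14% in these data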;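 further: 0% = DMSO wells and 100% = wells with reference MMP-13 inhibitor after basal subtraction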
tolC growth inh: blocks growth of E. coli BW25113 tolC mutant | OD615 | growth inhibition, % at 10 µM (by protocol) | 2.2% of 65,000 active;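 active means growth inhibition at or above a cutoff equal to the mean over every tested compound plus 3 SD, cut at about 60% in these data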;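 further: growth measured after 20 h incubation at 37 °C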
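signal = optical density read at 615 nm | test system = E. coli ΔtolC::kan strain BW25113 | timing = 20 h compound exposure of bacteria at 37 °C | buffer or medium = LB medium plus 50 µg/mL kanamycin | compound dosing = 10 µM final, single dose | evaluation = % inhibition of E. coli growth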
HePTP inh: blocks human HePTP tyrosine phosphatase; P35236; recombinant HePTP phosphatase activity, OD absorbance; inhibition, % at 20 µM; 0.64% of 110,000 active; in the data active means inhibition above about 50%;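 further: plate controls were vehicle for no effect and reference inhibitor for full effect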
E coli WT exp: blocks growth of wild type E. coli BW25113; OD600 absorbance; growth inhibition, % at 100 µM; 0.15% of 98,000 active;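 active means growth inhibition above about 50% at one test dose, limit read from the data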;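 further: growth measured after 20 h incubation at 37 °C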
Numbers without * were called inactive; . = not tested or not shown.

SMILES	AP complement	E coli RNAP	MMP13 inh	tolC growth inh	HePTP inh	E coli WT exp
O=C1c2ccccc2-c2onc3ccc(Oc4ccc(Cl)cc4)c1c23	.	.	.	.	36	.
COc1ccc2nc(NC(=O)C3CCCN(S(=O)(=O)c4cccs4)C3)sc2c1 (stereo unspecified)	29	-2	6	68*	3	-6
COc1ccccc1/C=C/C(=O)c1ccc(Br)cc1	.	.	.	.	10	.
CCCCCn1c(N2CCC(Cc3ccccc3)CC2)nc2c1c(=O)[nH]c(=O)n2C	-2	7	5	71*	0	.
Cc1cc(/C=C(/C#N)c2cccc(F)c2)c(C)n1-c1cccnc1	-7	9	5	99*	14	-3
O=C(Nc1ccccc1C(=O)Nc1ccccc1)c1ccc(F)cc1	.	.	.	.	1	.
O=C(Nc1ccc(N2CCN(C(=O)c3ccco3)CC2)c(Cl)c1)c1cccs1	-1	-2	5	71*	-8	-17
Cc1ccc(C(=O)O/N=C(/N)c2nonc2N)cc1	.	.	.	.	1	.
CC1=NN(c2ccc(S(N)(=O)=O)cc2)C(=O)/C1=C\c1ccc2c(c1)OCO2	.	.	.	.	63*	.
O=[N+]([O-])c1ccccc1/C=N/N1CCN(Cc2ccc(Cl)cc2)CC1	.	.	.	.	0	.
CC(=O)NC1=NC(=O)/C(=C\c2ccc(-c3ccc(C(=O)O)cc3)o2)S1	.	.	.	.	104*	.
COc1cccc(OC)c1C(=O)N(C)c1ccccc1	.	.	.	.	3	.
COc1nc(N)nc(N2CCOCC2)n1	5	3	15*	-18	11	-4
Cc1cccnc1Nc1nc(-c2ccccn2)cs1	.	.	.	.	.	20
COc1ccccc1OCCSc1nnnn1-c1ccc(C)cc1	19	5	5	65*	-1	4
CN(c1ccccc1)S(=O)(=O)c1ccc(C(=O)Nc2nnc(-c3ccc(F)cc3)o2)cc1	6	2	7	100*	-4	-8
O=C(Nc1nc(-c2ccccc2)cs1)c1cc2ccccc2oc1=O	.	.	.	.	-15	.
CCOC(=O)c1[nH]c(C)c(C(=O)Nc2ccccc2C)c1C	2	21*	4	8	17	5
CCc1c(C#N)c(SCc2c(C)noc2C)nc2c1C(=O)CC(C)(C)C2	-5	-2	5	63*	3	.
Cc1ccc(S(=O)(=O)N2CCN(S(C)(=O)=O)C2C(C)C)cc1 (stereo unspecified)	.	.	.	.	96*	.
O=C(NC(NC(=O)c1ccccc1)c1cccc([N+](=O)[O-])c1)c1ccccc1	.	.	.	.	104*	.
Cc1cccc2c1N(CCCOc1ccccc1)C(=O)C2=O	.	.	.	.	.	7
CC(=O)Nc1ccccc1C(=O)N1CCc2ccccc2C1	.	.	.	.	-6	.
O=C(CSc1nc2ccccc2[nH]1)Nc1cc(C(F)(F)F)ccc1N1CCOCC1	0	11	3	100*	3	-7
CC1(C)Cc2c(sc(NC(=O)C3(c4ccccc4)CCCC3)c2C#N)CO1	.	.	.	.	106*	.
SMILES	AP complement	E coli RNAP	MMP13 inh	tolC growth inh	HePTP inh	E coli WT exp
CCCOc1ccccc1Cn1c(=O)oc2ccc(C)cc21	-2	2	10	73*	-8	2
C=CCOC(=O)C(C#N)c1nc2ccccc2nc1N1CCN(Cc2ccccc2)CC1 (stereo unspecified)	0	-5	-3	100*	10	-8
CCN1C(=O)/C(=C\c2ccc(-c3ccc([N+](=O)[O-])cc3)o2)SC1=S	.	.	.	.	-19	.
O=C(NCc1nc(-c2ccccc2)no1)c1cccs1	12	1	2	2	7	21
Cc1cc(-c2ccco2)c(C#N)c2nc3ccccc3n12	7	3	-25	81*	3	-12
Cc1ccc(N(C)S(=O)(=O)c2ccc(Cl)cc2)cc1	.	.	.	.	7	.
COc1cccc(-n2cnc3scc(-c4cccs4)c3c2=O)c1	-11	2	-3	26	-10	-9
O=C(NCc1ccc2c(c1)OCO2)c1cccc(C(=O)NCc2ccc3c(c2)OCO3)c1	17	3	21*	-2	12	-7
O=C(Nc1ccc(-c2cnc(-c3ccc(NC(=O)c4ccccc4Cl)cc3)nc2)cc1)c1ccccc1Cl	.	.	.	.	4	.
FC(F)(F)c1ccc2nnc(-c3cccc(OCc4ccccc4)c3)n2c1	.	.	.	.	101*	.
CCC(=O)N1N=C2c3ccc(OC)cc3CCC2C1c1ccc(N(C)C)cc1 (stereo unspecified)	.	.	.	.	-22	.
